ChEMBL document CHEMBL4825702, “5-Aminonaphthalene derivatives as selective nonnucleoside nuclear receptor binding SET domain-protein 2 (NSD2) inhibitors for the treatment of multiple myeloma” (Eur J Med Chem, 2021)
The source made the active and inactive calls. No cut-off for these calls is given here.

Columns and labels:
RS4-11 [1] = test: Antiproliferative activity against human RS4-11 cells assessed as reduction in cell viability incubated for 6 days by CCK8 assay; conditions: RS4-11, 6 days
[2] = Cmax in CD-1 mouse at 2 mg/kg, ip measured up to 24 hrs by LC-MS/MS; format: ADME, organism-based; set-up: route intraperitoneal, dose 2 mg/kg, time <=24; conditions: in vivo
Outline: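 CD-1 mice given a single 2 mg/kg dose i.p. or i.v. (n = 3 per group). Blood sampled at 0, 0.083, 0.25, 0.5, 1, 2, 4, 6, 8 and 24 h and centrifuged for plasma, with internal standard added. Plasma deproteinized with methanol/acetonitrile (1:1), supernatant diluted with acetonitrile/water, and compound measured by LC/MS/MS.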

[3] = molecular target: Histone-lysine N-methyltransferase SETD2 (Homo sapiens, UniProt Q9BYW2); test: Inhibition of SETD2 (unknown origin) using SAM as substrate preincubated for 10 mins followed by substrate addition measured after 4 hrs by AlphaLISA method
RS4-11 [4] = test: Induction of apoptosis in human RS4-11 cells incubated for 72 hrs by annexin-V/FITC and propidium iodide staining based flow cytometry analysis; format: functional, cell-based; conditions: dose 5-10 µM
[5] = molecular target: Histone-lysine N-methyltransferase 2B (Homo sapiens, UniProt Q9UMN6); test: Inhibition of MLL4 (unknown origin) using SAM as substrate preincubated for 10 mins followed by substrate addition measured after 4 hrs by HTRF method
Outline: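 HTRF assay: inhibitor plus enzyme preincubated 10 min at room temperature, then peptide/SAM mix added and incubated at room temperature. Antibody and SA-XL665 detection mix added for 1 h in subdued light. Emission read at 665 and 620 nm; IC50 from two separate experiments.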

[6] = molecular target: Histone-lysine N-methyltransferase, H3 lysine-79 specific (Homo sapiens, UniProt Q8TEK3); test: Inhibition of DOT1L (unknown origin) using SAM as substrate preincubated for 10 mins followed by substrate addition measured after 4 hrs by AlphaLISA method
[7] = Inhibition of MET transcriptional activity in human KMS-11 cells assessed as reduction in H3K36 methylation at 10 uM measured after 72 hrs by chip q-PCR analysis
RS4-11 [8] = test: Antiproliferative activity against human RS4-11 cells assessed as reduction in cell viability incubated for 6 days by CCK8 assay; format: functional, cell-based; conditions: dose 1-100 µM, time 6.0 day
Outline: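 Cells seeded in triplicate at 6000–20000 per well and left 24 h, then exposed to increasing concentrations for a further 6 days. Viability read with CCK-8 and growth IC50 derived from the dose–response.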

MV4-11 = test: Induction of cell cycle arrest in human MV4-11 cells assessed as G0/G1 phase incubated for 72 hrs by ribonucleaseA/propidium iodide staining based flow cytometry analysis; format: functional
Outline: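 Cell cycle by PI: cells exposed for 72 h at 5 and 10 µM vs vehicle, washed twice, fixed overnight in pre-cooled 70% ethanol, then stained 45 min at room temperature with ribonuclease A and PI. Acquired on FACSCanto and phase fractions modelled.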

Chain of Histone-lysine N-methyltransferase, H3 lysine-79 specific (Q8TEK3 whole entry): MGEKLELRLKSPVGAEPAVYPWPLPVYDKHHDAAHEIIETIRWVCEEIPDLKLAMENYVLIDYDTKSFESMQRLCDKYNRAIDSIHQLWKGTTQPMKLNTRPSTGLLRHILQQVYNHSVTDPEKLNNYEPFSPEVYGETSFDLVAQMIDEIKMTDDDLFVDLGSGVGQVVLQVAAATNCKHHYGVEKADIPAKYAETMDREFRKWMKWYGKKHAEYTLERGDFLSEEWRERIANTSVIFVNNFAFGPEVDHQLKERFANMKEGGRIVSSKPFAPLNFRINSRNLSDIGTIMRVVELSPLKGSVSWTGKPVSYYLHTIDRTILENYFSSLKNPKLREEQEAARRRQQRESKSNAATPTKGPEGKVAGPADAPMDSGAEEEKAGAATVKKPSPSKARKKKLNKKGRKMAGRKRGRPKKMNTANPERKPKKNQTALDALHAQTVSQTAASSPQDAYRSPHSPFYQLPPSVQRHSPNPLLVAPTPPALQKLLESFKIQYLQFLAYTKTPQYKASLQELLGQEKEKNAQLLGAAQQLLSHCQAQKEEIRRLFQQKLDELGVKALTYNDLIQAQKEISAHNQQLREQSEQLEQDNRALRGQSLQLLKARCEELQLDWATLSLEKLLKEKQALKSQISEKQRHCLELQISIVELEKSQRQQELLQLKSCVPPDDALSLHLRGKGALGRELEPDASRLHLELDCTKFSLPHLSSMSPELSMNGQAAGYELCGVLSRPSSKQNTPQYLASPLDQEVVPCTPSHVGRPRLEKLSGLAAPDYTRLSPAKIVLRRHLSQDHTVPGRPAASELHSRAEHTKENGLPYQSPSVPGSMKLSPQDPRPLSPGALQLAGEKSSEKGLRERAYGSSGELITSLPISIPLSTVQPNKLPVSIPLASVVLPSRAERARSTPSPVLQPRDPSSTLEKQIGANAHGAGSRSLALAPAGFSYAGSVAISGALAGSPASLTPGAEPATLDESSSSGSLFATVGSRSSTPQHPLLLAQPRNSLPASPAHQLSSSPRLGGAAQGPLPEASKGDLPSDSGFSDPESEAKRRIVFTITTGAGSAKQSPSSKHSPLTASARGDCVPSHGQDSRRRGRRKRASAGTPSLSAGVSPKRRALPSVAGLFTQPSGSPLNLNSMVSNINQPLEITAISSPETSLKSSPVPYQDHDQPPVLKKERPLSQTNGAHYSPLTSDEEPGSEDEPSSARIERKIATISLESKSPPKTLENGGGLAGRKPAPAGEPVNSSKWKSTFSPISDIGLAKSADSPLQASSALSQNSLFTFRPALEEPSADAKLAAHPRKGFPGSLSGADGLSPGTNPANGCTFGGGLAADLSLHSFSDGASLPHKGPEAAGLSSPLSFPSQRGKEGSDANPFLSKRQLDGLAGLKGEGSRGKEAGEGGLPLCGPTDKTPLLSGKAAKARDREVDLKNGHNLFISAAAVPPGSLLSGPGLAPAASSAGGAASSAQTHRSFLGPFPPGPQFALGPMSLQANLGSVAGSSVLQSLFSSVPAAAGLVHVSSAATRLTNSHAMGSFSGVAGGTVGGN
Chain of Histone-lysine N-methyltransferase 2B (Q9UMN6 whole entry): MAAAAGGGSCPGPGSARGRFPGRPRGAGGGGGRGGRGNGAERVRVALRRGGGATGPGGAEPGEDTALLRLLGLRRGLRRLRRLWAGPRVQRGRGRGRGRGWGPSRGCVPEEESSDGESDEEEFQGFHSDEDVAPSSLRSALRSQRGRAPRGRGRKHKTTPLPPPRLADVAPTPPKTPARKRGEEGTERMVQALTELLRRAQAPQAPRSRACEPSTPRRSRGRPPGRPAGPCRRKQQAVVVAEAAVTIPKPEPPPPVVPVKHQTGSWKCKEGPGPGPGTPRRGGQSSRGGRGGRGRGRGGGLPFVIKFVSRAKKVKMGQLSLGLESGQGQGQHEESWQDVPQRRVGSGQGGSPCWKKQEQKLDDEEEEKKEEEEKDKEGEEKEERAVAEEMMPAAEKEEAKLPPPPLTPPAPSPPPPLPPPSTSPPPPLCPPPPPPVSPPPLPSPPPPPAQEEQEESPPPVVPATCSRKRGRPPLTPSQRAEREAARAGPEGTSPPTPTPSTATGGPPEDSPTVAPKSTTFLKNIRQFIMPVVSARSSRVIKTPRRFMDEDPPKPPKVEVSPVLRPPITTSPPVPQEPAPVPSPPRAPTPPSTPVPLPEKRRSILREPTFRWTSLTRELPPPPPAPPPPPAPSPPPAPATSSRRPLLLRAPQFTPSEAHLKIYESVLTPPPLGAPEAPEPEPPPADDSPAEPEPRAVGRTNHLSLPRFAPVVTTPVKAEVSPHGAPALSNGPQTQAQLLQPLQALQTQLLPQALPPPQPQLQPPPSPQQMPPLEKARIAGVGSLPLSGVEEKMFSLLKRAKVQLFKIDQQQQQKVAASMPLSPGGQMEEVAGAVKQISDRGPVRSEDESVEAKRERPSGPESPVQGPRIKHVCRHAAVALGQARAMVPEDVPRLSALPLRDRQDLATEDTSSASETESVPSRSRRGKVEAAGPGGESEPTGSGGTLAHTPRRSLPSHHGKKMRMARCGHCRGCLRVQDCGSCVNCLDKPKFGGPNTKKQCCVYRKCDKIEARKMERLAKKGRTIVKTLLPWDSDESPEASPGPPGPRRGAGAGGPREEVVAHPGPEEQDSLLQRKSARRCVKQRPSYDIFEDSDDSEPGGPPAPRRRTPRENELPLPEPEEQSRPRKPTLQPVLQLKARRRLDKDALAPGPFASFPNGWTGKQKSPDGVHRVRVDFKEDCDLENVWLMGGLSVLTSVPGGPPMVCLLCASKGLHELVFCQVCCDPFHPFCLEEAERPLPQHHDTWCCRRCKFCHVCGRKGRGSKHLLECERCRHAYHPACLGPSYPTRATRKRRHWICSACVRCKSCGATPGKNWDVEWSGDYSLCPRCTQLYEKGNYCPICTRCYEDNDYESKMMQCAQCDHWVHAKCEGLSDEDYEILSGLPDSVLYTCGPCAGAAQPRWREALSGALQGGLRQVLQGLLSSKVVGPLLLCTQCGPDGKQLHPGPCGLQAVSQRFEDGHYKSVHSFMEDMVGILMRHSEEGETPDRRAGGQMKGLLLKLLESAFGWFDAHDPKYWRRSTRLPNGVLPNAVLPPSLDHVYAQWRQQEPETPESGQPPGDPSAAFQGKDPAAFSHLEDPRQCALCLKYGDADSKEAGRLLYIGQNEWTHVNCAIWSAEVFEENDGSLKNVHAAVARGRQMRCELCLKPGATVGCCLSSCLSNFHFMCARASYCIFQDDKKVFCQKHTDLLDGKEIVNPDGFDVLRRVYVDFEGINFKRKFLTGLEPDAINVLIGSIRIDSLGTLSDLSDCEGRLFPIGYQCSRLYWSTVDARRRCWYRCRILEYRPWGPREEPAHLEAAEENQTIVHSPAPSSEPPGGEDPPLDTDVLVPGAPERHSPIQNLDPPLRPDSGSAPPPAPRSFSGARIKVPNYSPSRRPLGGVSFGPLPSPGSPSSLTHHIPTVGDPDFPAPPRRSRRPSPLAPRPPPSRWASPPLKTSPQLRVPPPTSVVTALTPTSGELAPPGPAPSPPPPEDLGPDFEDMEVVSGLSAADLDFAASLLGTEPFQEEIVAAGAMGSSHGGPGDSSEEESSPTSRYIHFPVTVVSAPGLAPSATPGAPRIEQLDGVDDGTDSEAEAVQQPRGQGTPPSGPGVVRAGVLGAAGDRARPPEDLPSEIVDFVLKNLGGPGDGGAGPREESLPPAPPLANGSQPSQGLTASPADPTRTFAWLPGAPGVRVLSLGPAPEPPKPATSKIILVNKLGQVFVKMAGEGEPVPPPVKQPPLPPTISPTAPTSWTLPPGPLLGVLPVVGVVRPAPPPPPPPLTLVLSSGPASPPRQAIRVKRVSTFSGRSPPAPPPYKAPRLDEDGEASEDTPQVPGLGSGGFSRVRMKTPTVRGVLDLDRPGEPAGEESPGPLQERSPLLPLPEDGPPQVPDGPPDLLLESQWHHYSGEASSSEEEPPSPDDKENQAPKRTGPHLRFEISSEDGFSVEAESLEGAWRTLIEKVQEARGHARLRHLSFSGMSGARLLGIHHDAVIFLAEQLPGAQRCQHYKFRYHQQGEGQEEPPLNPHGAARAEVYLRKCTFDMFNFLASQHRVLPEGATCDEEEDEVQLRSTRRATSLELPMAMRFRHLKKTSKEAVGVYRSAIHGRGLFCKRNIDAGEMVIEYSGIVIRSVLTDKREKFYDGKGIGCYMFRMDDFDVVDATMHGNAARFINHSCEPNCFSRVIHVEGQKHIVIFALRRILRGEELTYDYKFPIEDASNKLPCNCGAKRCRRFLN

**Q.** With `Cl.Nc1cccc2c(S(=O)(=O)NCc3ccccc3)cccc12` as the compound, how does the IC50 (RS4-11 [1]) read?
**A.** Its IC50 is 0.52 µM.

**Q.** What about the Cmax [2] of the same compound?
**A.** Its Cmax is 433 ng/mL.

**Q.** What about the IC50 [3] of the same compound?
**A.** The IC50 was > 20 µM.

**Q.** And the Activity (RS4-11 [4])?
**A.** Its Activity is “Dose-Dependent Effect”.

**Q.** And the IC50 [5]?
**A.** Its IC50 is > 20 µM.

**Q.** What about the IC50 [6] of the same compound?
**A.** Its IC50 is > 20 µM.

**Q.** And the inhibition [7]?
**A.** Its inhibition is “Active”.

**Q.** And the Activity (RS4-11 [8])?
**A.** Its Activity is “Dose-Dependent Effect”.

**Q.** And the Activity (MV4-11)?
**A.** Its Activity is “inactive”.
